Test results taken from ChEMBL document CHEMBL1124743, “Development of a novel series of (2-quinolinylmethoxy)phenyl-containing compounds as high-affinity leukotriene receptor antagonists. 1. Initial structure-activity relationships” (J Med Chem, 1990).
pKi: −log10 of the molar value. The source made the active and inactive calls. The calls are words filed in the database; no cut-off is given here.

Tests used:
[1] = target: T1, Cysteinyl leukotriene receptor 1 (Cavia porcellus, UniProt Q2NNR5); assay: Binding affinity against Cysteinyl leukotriene D4 receptor from guinea pig lung was determined using [3H]LTD4 (0.2 nM)
T1 sequence (Q2NNR5 whole entry): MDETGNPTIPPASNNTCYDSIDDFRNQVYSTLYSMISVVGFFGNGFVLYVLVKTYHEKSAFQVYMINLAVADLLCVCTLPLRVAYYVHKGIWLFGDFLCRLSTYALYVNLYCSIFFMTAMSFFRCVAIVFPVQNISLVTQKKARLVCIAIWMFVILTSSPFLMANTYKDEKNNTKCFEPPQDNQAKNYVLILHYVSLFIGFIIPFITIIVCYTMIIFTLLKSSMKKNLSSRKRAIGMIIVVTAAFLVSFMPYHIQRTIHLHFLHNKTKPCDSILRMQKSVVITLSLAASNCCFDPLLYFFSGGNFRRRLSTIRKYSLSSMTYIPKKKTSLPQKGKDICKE
Method in brief: (§1)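 Membranes from guinea pig lung were incubated with 0.2 nM [3H]LTD4. Ki was derived from an IC50 read graphically, using at least four compound concentrations run in duplicate. Single-concentration values are % inhibition of specific binding at the stated concentration. Results are mean ± SEM with N separate experiments.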

[2] = organism: Cavia porcellus; assay: Oral activity expressed as effective dose in leukotriene mediated anaphylaxis assay in guinea pig; format: functional
Method in brief: (§2)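 Immunized guinea pigs were pretreated with pyrilamine, propranolol and indomethacin, given compound orally, then challenged with aerosolized ovalbumin. Mortality was the end point. ED50 was determined graphically from at least three doses with at least six animals per dose. Other values are % inhibition at the indicated mg/kg dose.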

[3] = organism: Cavia porcellus; assay: Oral activity expressed as effective dose in LTD4-induced wheal assay in guinea pig; format: functional
Method in brief: (§3)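 Guinea pigs received compound orally 60 min before intradermal LTD4 challenge, and wheal formation was scored. ED50 came from linear regression over at least three doses, with at least five animals per point. Other values are % inhibition at the indicated mg/kg dose.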

[4] = organism: Cavia porcellus; assay: Oral activity expressed as percent inhibition in LTD4-induced wheal assay in guinea pig at 10 uM; format: functional; settings: in the assay text read “at 10 mg/kg” for “at 10 uM”; method in brief: as §3
[5] = target: Cysteinyl leukotriene receptor (Cavia porcellus); assay: Inhibition of the spasmogenic activity of LTD4 in guinea pig parenchymal strips.
[6] = organism: Cavia porcellus; assay: Ability to inhibit the spasmogenic activity of LTD4 in guinea pig parenchymal strips at 10 uM; format: functional
[7] = target: T2, Cysteinyl leukotriene receptor 1 (Cavia porcellus) (UniProt Q2NNR5); assay: Binding affinity at 10 uM against Cysteinyl leukotriene D4 receptor from guinea pig lung by [3H]LTD4 (0.2 nM) displacement.; method in brief: as §1
T2 sequence (whole entry): T1 sequence (Q2NNR5 whole entry)

[8] = target: T2, Cysteinyl leukotriene receptor 1 (Cavia porcellus); assay: Binding affinity against Cysteinyl leukotriene D4 receptor from guinea pig lung was determined using [3H]LTD4 (0.2 nM) at compound concentration of 1 uM; method in brief: as §1
[9] = system: Cysteinyl leukotriene receptor (Cavia porcellus); assay: inhibition of the spasmogenic activity of LTD4 in guinea pig parenchymal strips at 10 uM.
[10] = organism: Cavia porcellus; assay: Oral activity expressed as percent inhibition in leukotriene mediated anaphylaxis assay in guinea pig at 60 uM; format: functional; settings: in the assay text read “60 mg/kg” for “60 uM”; method in brief: as §2
[11] = system: Cavia porcellus; assay: Oral activity expressed as percent inhibition in LTD4-induced wheal assay in guinea pig at 18 mg/kg
[12] = organism: Cavia porcellus; assay: Oral activity expressed as percent inhibition in LTD4-induced wheal assay in guinea pig at 9 uM; format: functional; settings: in the assay text read “at 9 mg/kg” for “at 9 uM”; method in brief: as §3
[13] = organism: Cavia porcellus; assay: Oral activity expressed as percent inhibition in leukotriene mediated anaphylaxis assay in guinea pig at 30 uM; format: functional; settings: in the assay text read “30 mg/kg” for “30 uM”; method in brief: as §2
[14] = organism: Cavia porcellus; assay: Compound was evaluated for its effect on histamine induced contractions of guinea pig peripheral lung strips; No significant effect up to 50 uM; format: functional
[15] = organism: Cavia porcellus; assay: Compound was evaluated for its effect on LTC4 induced contractions of guinea pig peripheral lung strips; format: functional
Method in brief: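 Guinea pig lung parenchymal strips were suspended in a tissue bath and contracted with 0.2 nM LTC4. IC50 was determined graphically from at least four concentrations. Results are mean ± SEM with N separate experiments, or % inhibition at the stated concentration.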

[16] = system: Arachidonate 5-lipoxygenase (Cavia porcellus); assay: Percent inhibition against 5-lipoxygenase from guinea pig polymorphonuclear […]; settings: concentration not given here
[17] = organism: Cavia porcellus; assay: Compound was evaluated for its effect on PGF2-alpha induced contractions of guinea pig peripheral lung strips; No significant effect up to 50 uM; format: functional
[18] = organism: Cavia porcellus; assay: Compound was evaluated for its effect on LTE4 induced contractions of guinea pig peripheral lung strips; format: functional
[19] = organism: Cavia porcellus; assay: Compound was evaluated for its effect on LTD4 induced contractions of guinea pig peripheral lung strips; format: functional
[20] = system: Cavia porcellus; assay: Effective dose to antagonize bronchoconstrictive response of LTD4 at 0.8 ug/kg (i.v.); format: functional; settings: Lung, iv
[21] = organism: Cavia porcellus; assay: Half life was determined; settings: guinea pig
[22] = organism: Cavia porcellus; assay: Compound was evaluated for its effect on methacholine induced contractions of guinea pig peripheral lung strips; No significant effect up to 50 uM; format: functional
[23] = target: T1, Cysteinyl leukotriene receptor 1; assay: Compound was evaluated for inhibition against binding of [3H]LTD4 to Cysteinyl leukotriene D4 receptor; method in brief: as §1
[24] = system: Cavia porcellus; assay: Effective dose to antagonize antigen induced bronchoconstrictive response (intraduodenal administration); format: functional
Method in brief: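 Actively sensitized guinea pigs were pretreated with indomethacin, pyrilamine and propranolol, then given compound intraduodenally and challenged with iv ovalbumin. Inhibition of bronchoconstriction was measured. ED50 is reported with 95% CI.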

[25] = organism: Cavia porcellus; assay: Ability to inhibit the spasmogenic activity of LTC4 in guinea pig parenchymal strips at 1 uM

Cc1cc(OCc2ccc3ccccc3n2)ccc1OCCCc1nnn[nH]1
pKi [1]: 6.77

O=C(O)CCCOc1cccc(OCc2ccc3ccccc3n2)c1
ED50 [2]: 20 mg/kg | ED50 [3]: 7.2 mg/kg

c1ccc2nc(COc3ccc(CCCCc4nnn[nH]4)cc3)ccc2c1
Inhibition [4]: 35%

c1ccc2nc(COc3ccc(CCc4nnn[nH]4)cc3)ccc2c1
IC50 [5]: 280 nM | pKi [1]: 6.80

CCCCCC(O)c1cccc(OCc2ccc3ccccc3n2)c1 (stereo not given) [REV-5901]
pKi [1]: 5.82

c1cc(OCCCc2nnn[nH]2)cc(OCc2cc3ccccc3cn2)c1
inhibition at 10 µM [6]: 68% | inhibition [7]: 45%

c1ccc2c(COc3ccc(OCCCc4nnn[nH]4)cc3)nccc2c1
inhibition [8]: 7%

c1cc(OCCCc2nnn[nH]2)cc(OCc2cnc3ccccc3c2)c1
inhibition [7]: 15% | inhibition [9]: -10%

c1cc(OCc2ccc3ccccc3n2)cc(OCc2nn[nH]n2)c1
IC50 [5]: 140 nM | Inhibition [10]: 67% | Inhibition [11]: 18% | pKi [1]: 7.07

O=C(Nc1ccc2ccccc2n1)c1ccc(OCCCc2nnn[nH]2)cc1
inhibition [7]: 33% | inhibition [9]: 43%

c1ccc2nc(COc3ccc(Cc4nnn[nH]4)cc3)ccc2c1
IC50 [5]: 1000 nM | pKi [1]: 6.56

c1ccc(COc2cccc(OCCCc3nnn[nH]3)c2)nc1
inhibition [7]: 10% | inhibition [9]: 18%

c1ccc(-c2cccc(COc3ccc(OCCCc4nnn[nH]4)cc3)n2)cc1
inhibition [7]: 48% | inhibition [9]: 50%

c1ccc2nc(COCc3ccc(OCCCc4nnn[nH]4)cc3)ccc2c1
pKi [1]: 5.92

O=C(O)CCCOc1ccc(OCc2ccc3ccccc3n2)cc1
IC50 [5]: 800 nM | pKi [1]: 5.92

CCOC(=O)c1ccc(COc2ccc(OCCCc3nnn[nH]3)cc2)nc1
inhibition [7]: 35% | inhibition [9]: 41%

O=C(CCCOc1ccc(OCc2ccc3ccccc3n2)cc1)NS(=O)(=O)c1ccccc1
IC50 [5]: 19 nM | Inhibition [10]: 64% | pKi [1]: 7.51 | Inhibition [12]: 24%

O=C(Nc1ccc(OCCCc2nnn[nH]2)cc1)c1ccc2ccccc2n1
inhibition [7]: 25% | inhibition [9]: 4%

CCOC(=O)CCCOc1ccc(OCc2ccc3ccccc3n2)cc1
IC50 [5]: 2000 nM | pKi [1]: 6.30

c1ccc2[nH]c(COc3ccc(OCCCc4nnn[nH]4)cc3)nc2c1
inhibition [7]: 28% | inhibition [9]: 42%

CCc1ccc(OCc2ccc3ccccc3n2)cc1OCCCc1nnn[nH]1
IC50 [5]: 250 nM | pKi [1]: 6.62

CCOC(=O)CCCOc1cccc(OCc2ccc3ccccc3n2)c1
Inhibition [13]: 83% | IC50 [5]: 600 nM | pKi [1]: 6.80 | ED50 [3]: 15 mg/kg

O=C(NCc1ccc2ccccc2n1)c1ccc(OCCCc2nnn[nH]2)cc1
inhibition [7]: 18% | inhibition [9]: -3%

c1ccc(OCc2ccc3ccccc3n2)c(OCCCc2nnn[nH]2)c1
pKi [1]: 5.48

c1ccc2c(c1)CCC(COc1ccc(OCCCc3nnn[nH]3)cc1)N2 (stereo not given)
inhibition [9]: 22%

c1ccc2sc(COc3ccc(OCCCc4nnn[nH]4)cc3)cc2c1
inhibition [7]: 9% | inhibition [9]: 36%

c1cc(OCCCc2nnn[nH]2)cc(OCc2ccc3ccccc3c2)c1
inhibition [7]: 0% | inhibition [9]: 12%

c1ccc2nc(COc3ccc(SCCCc4nnn[nH]4)cc3)ccc2c1
IC50 [5]: 25 nM | Inhibition [4]: 23% | pKi [1]: 7.51

c1ccc2nc(COc3ccc(OCCCc4nnn[nH]4)cc3)ncc2c1
inhibition [9]: 75% | pKi [1]: 6.30

c1cc(OCCCc2nnn[nH]2)cc(OCc2ccc3ccccc3n2)c1
Activity [14]: inactive | Kb [15]: ~90 nM | inhibition [16]: 9% | IC50 [5]: 79 nM | Activity [17]: inactive | Kb [18]: ~90 nM | Kb [19]: ~90 nM | ED50 [2]: 16 mg/kg | pKi [1]: 7.38 | ED50 [20]: 1.1 mg/kg | ED50 [3]: 6.9 mg/kg | half-life [21]: ~4 h | Activity [22]: inactive | pKi [23]: 7.38 | ED50 [24]: 2.5 mg/kg

c1ccc(Oc2cccc(COc3cccc(OCCCc4nnn[nH]4)c3)n2)cc1
inhibition [7]: 48% | inhibition [9]: 9%

c1ccc(OCc2ccc3ccccc3n2)cc1
pKi [1]: 6.00

c1ccc(COc2ccc(OCCCc3nnn[nH]3)cc2OCc2ccc3ccccc3n2)cc1
inhibition [7]: 57% | inhibition [9]: 44%

c1ccc(-c2ccc(COc3cccc(OCCCc4nnn[nH]4)c3)nc2)cc1
inhibition [7]: 58% | inhibition [9]: 22%

c1ccc2nc(COc3ccc(OCCCc4nnn[nH]4)cc3)ccc2c1
IC50 [5]: 250 nM | ED50 [2]: 50 mg/kg | pKi [1]: 7.16 | ED50 [3]: 7 mg/kg | half-life [21]: ~4 h

c1ccc2sc(COc3ccc(OCCCc4nnn[nH]4)cc3)nc2c1
inhibition [9]: 59% | pKi [1]: 6.62

c1cc(OCc2ccc3ccccc3n2)cc(-c2nn[nH]n2)c1
IC50 [5]: 200 nM | ED50 [2]: 145 mg/kg | pKi [1]: 6.94

c1cc(OCCCCc2nnn[nH]2)cc(OCc2ccc3ccccc3n2)c1
IC50 [5]: 120 nM | Inhibition [2]: 64% | pKi [1]: 7.12

O=C(O)c1ccc(COc2ccc(OCCCc3nnn[nH]3)cc2)nc1
inhibition [7]: 30% | inhibition [9]: 22%

c1ccc2nc(CSc3ccc(OCCCc4nnn[nH]4)cc3)ccc2c1
pKi [1]: 6.27

c1ccc(COc2cccc(OCCCc3nnn[nH]3)c2)cc1
inhibition [7]: 12% | inhibition [9]: 9%

Cc1cc(OCCCc2nnn[nH]2)cc(OCc2ccc3ccccc3n2)c1
pKi [1]: 6.19 | inhibition at 1 µM [25]: 20%
